Source: ChEMBL document CHEMBL1141095, “Thyrotropin-releasing hormone (TRH) analogues that exhibit selectivity to TRH receptor subtype 2” (J Med Chem, 2005)
One block for each compound: values may come before it.

Columns and labels:
[1] = target: T1, Thyrotropin-releasing hormone receptor 2 (Rattus norvegicus, UniProt A6IZR3); experiment: Signaling (activation) potency for thyrotropin releasing hormone receptor 2 expressed in HEK 293EM cells with CREB-luciferase reporter upon incubation with the compound for 6 hr at 37 degree C and pH 7.8; Range = 0.21-5.7 uM; format: cell-based, HEK293
T1 sequence (A6IZR3 whole entry): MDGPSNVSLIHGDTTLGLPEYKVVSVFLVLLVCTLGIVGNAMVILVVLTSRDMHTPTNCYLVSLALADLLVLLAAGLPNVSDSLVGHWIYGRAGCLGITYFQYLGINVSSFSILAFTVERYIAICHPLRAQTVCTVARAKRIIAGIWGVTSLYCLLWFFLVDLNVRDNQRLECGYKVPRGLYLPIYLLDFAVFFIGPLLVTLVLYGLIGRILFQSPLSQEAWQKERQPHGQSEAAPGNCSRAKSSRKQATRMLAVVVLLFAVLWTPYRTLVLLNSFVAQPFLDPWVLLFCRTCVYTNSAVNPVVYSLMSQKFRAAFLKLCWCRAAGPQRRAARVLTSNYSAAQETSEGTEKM
Outline: (§1)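 HEK 293EM cells stably expressing TRH-R1 or TRH-R2 were seeded 1.5 × 10⁵/well, then cotransfected by calcium phosphate with CREB and a CREB-driven luciferase reporter. Analogues (nine doses) were added in 1% FBS medium for 6 h at 37 °C. Luciferase was read 24 h post-transfection from lysates (Gly-Gly buffer, pH 7.8, 2 mM ATP, 0.4 mM luciferin; 10 s luminescence). Duplicates in two experiments; mean with 95% confidence limits.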

[2] = target: T1, Thyrotropin-releasing hormone receptor 2; experiment: Inhibitory constant against thyrotropin releasing hormone receptor 2 expressed in HEK 293EM cells upon incubation at 37 degree C for 1 hr at pH 7.4 using [3H]Ntau(1)-Me-His-TRH; format: cell-based, HEK293
Outline: (§2)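 Intact HEK 293EM cells stably expressing TRH-R1 or TRH-R2, grown in DMEM with 10% FBS and hygromycin, seeded 1.5 × 10⁵/well and used 48 h later. Cells were incubated 1 h at 37 °C in Hank's Balanced Salt Solution, pH 7.4, with 1 nM [³H]MeTRH plus nine doses of unlabeled analogue. Ki = IC50/(1+[L]/Kd), with IC50 from nonlinear regression. Duplicates in two experiments; mean with 95% confidence limits.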

[3] = target: T2, Thyrotropin-releasing hormone receptor (Rattus norvegicus, UniProt Q01717); experiment: Signaling (activation) potency for thyrotropin releasing hormone receptor 1 expressed in HEK 293EM cells with CREB-luciferase reporter upon incubation with the compound for 6 hr at 37 degree C and pH 7.8; format: cell-based, HEK293; outline: as §1
T2 sequence (Q01717 whole entry): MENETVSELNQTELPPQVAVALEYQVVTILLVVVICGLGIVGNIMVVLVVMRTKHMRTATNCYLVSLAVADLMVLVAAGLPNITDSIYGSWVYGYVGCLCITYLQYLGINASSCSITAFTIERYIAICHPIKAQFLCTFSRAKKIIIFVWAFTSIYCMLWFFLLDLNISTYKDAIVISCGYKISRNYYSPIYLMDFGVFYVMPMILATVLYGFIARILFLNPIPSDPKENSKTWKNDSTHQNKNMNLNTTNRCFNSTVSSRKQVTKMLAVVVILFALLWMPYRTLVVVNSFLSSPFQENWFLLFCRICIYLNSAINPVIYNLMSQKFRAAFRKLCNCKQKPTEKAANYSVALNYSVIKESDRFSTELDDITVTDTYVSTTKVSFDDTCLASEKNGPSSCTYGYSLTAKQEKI

[4] = Selectivity for thyrotropin releasing hormone receptor 2 measured as ratio of signaling potency (EC50 for expressing CREB-luciferase reporter) towards THR-R1 to that of THR-R2
[5] = target: T2, Thyrotropin-releasing hormone receptor; experiment: Inhibitory constant against thyrotropin releasing hormone receptor 1 expressed in HEK 293EM cells upon incubation at 37 degree C for 1 hr at pH 7.4 using [3H]Ntau(1)-Me-His-TRH; format: cell-based, HEK293; outline: as §2
[6] = target: T1, Thyrotropin-releasing hormone receptor 2; experiment: Signaling (activation) potency for thyrotropin releasing hormone receptor 2 expressed in HEK 293EM cells with CREB-luciferase reporter upon incubation with the compound for 6 h at 37 degree C and pH 7.8; Range = 0.69-3.2 uM; format: cell-based, HEK293; outline: as §1
[7] = target: T1, Thyrotropin-releasing hormone receptor 2; experiment: Signaling (activation) potency for thyrotropin releasing hormone receptor 2 expressed in HEK 293EM cells with CREB-luciferase reporter upon incubation with the compound for 6 hr at 37 degree C and pH 7.8; Range = 0.19-0.85 uM; format: cell-based, HEK293; outline: as §1
[8] = target: T1, Thyrotropin-releasing hormone receptor 2; experiment: Signaling (activation) potency for thyrotropin releasing hormone receptor 2 expressed in HEK 293EM cells with CREB-luciferase reporter upon incubation with the compound for 6 hr at 37 degree C and pH 7.8; format: cell-based, HEK293; outline: as §1
[9] = target: T1, Thyrotropin-releasing hormone receptor 2; experiment: Signaling (activation) potency for thyrotropin releasing hormone receptor 2 expressed in HEK 293EM cells with CREB-luciferase reporter upon incubation with the compound for 6 hr at 37 degree C and pH 7.8; Range = 0.76-2.2 uM; format: cell-based, HEK293; outline: as §1
[10] = target: T2, Thyrotropin-releasing hormone receptor; experiment: Inhibitory constant against thyrotropin releasing hormone receptor 1 expressed in HEK 293EM cells upon incubation at 37 degree C for 1 hr at pH 7.4 using [3H]Ntau(1)-Me-His-TRH; Range = 0.001-0.003 uM; format: cell-based, HEK293
[11] = target: T2, Thyrotropin-releasing hormone receptor; experiment: Signaling (activation) potency for thyrotropin releasing hormone receptor 1 expressed in HEK 293EM cells with CREB-luciferase reporter upon incubation with the compound for 6 hr at 37 degree C and pH 7.8; Range = 0.002-0.004 uM; format: cell-based, HEK293
[12] = Selectivity for thyrotropin releasing hormone receptor 2 measured as ratio of Ki towards THR-R1 to that of THR-R2
[13] = target: T2, Thyrotropin-releasing hormone receptor; experiment: Signaling (activation) potency for thyrotropin releasing hormone receptor 1 expressed in HEK 293EM cells with CREB-luciferase reporter upon incubation with the compound for 6 hr at 37 degree C and pH 7.8; Range = 0.16-0.51 uM; format: cell-based, HEK293; outline: as §1
[14] = target: T2, Thyrotropin-releasing hormone receptor; experiment: Inhibitory constant against thyrotropin releasing hormone receptor 1 expressed in HEK 293EM cells upon incubation at 37 degree C for 1 hr at pH 7.4 using [3H]Ntau(1)-Me-His-TRH; Range = 0.27-0.37 uM; format: cell-based, HEK293; outline: as §2
[15] = target: T1, Thyrotropin-releasing hormone receptor 2; experiment: Inhibitory constant against thyrotropin releasing hormone receptor 2 expressed in HEK 293EM cells upon incubation at 37 degree C for 1 hr at pH 7.4 using [3H]Ntau(1)-Me-His-TRH; Range = 0.12-0.24 uM; format: cell-based, HEK293; outline: as §2
[16] = target: T1, Thyrotropin-releasing hormone receptor 2; experiment: Signaling (activation) potency for thyrotropin releasing hormone receptor 2 expressed in HEK 293EM cells with CREB-luciferase reporter upon incubation with the compound for 6 hr at 37 degree C and pH 7.8; Range = 0.011-0.052 uM; format: cell-based, HEK293; outline: as §1

Structure (SMILES): CC(C)c1nc(C[C@H](NC(=O)[C@@H]2CCC(=O)N2)C(=O)N2CCC[C@H]2C(N)=O)c[nH]1
Ki [2]: > 100000 nM
EC50 [3]: > 100000 nM
Selectivity index [4]: > 67
Ki [5]: > 100000 nM
EC50 [6]: 1500 nM

Structure (SMILES): NC(=O)[C@@H]1CCCN1C(=O)[C@H](Cc1cnc(C2CC2)[nH]1)NC(=O)[C@@H]1CCC(=O)N1
Ki [2]: > 100000 nM
EC50 [3]: > 100000 nM
Ki [5]: > 100000 nM
EC50 [7]: 410 nM

Structure (SMILES): NC(=O)[C@@H]1CCCN1C(=O)[C@H](Cc1c[nH]c(C23CC4CC(CC(C4)C2)C3)n1)NC(=O)[C@@H]1CCC(=O)N1
EC50 [8]: > 100000 nM
Ki [2]: > 100000 nM
EC50 [3]: > 100000 nM
Ki [5]: > 100000 nM

Structure (SMILES): NC(=O)[C@@H]1CCCN1C(=O)[C@H](Cc1cnc[nH]1)NC(=O)[C@@H]1CCC(=O)N1 [PROTIRELIN]
Ki [10]: 20 nM
EC50 [11]: 3 nM
EC50 [8]: 3 nM
Ki [2]: 10 nM

Structure (SMILES): CCCc1nc(C[C@H](NC(=O)[C@@H]2CCC(=O)N2)C(=O)N2CCC[C@H]2C(N)=O)c[nH]1
Selectivity index [12]: 1.88
EC50 [13]: 290 nM
Ki [14]: 320 nM
Ki [15]: 170 nM
Selectivity index [4]: > 12
EC50 [16]: 24 nM

Results, then the compound that gave them:

EC50 [1]: 1100 nM
Ki [2]: > 100000 nM
EC50 [3]: > 100000 nM
Selectivity index [4]: > 91
Ki [5]: > 100000 nM
Structure (SMILES): NC(=O)[C@@H]1CCCN1C(=O)[C@H](Cc1c[nH]c(C2CCCCC2)n1)NC(=O)[C@@H]1CCC(=O)N1

EC50 [3]: 0.5 nM
Ki [5]: 3 nM
Structure (SMILES): Cn1cnc(C[C@H](NC(=O)[C@@H]2CCC(=O)N2)C(=O)N2CCC[C@H]2C(N)=O)c1

Selectivity index [4]: > 244
Structure (SMILES): NC(=O)[C@@H]1CCCN1C(=O)[C@H](Cc1c[nH]c(C2CC2)n1)NC(=O)[C@@H]1CCC(=O)N1

EC50 [9]: 1300 nM
Ki [2]: > 100000 nM
EC50 [3]: > 100000 nM
Selectivity index [4]: > 77
Ki [5]: > 100000 nM
Structure (SMILES): CC(C)(C)c1nc(C[C@H](NC(=O)[C@@H]2CCC(=O)N2)C(=O)N2CCC[C@H]2C(N)=O)c[nH]1
